Data as given in ChEMBL document CHEMBL4190216, “Asymmetric 1,5-diarylpenta-1,4-dien-3-ones: Antiproliferative activity in prostate epithelial cell models and pharmacokinetic studies” (Eur J Med Chem, 2017).

Legend:
[1] = system: PC-3; experiment: Antiproliferative activity against human PC3 cells assessed as decrease in cell viability after 3 days by WST assay; type: functional, cell-based; settings: PC-3, 72 h
Outline: (§1)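 Cells were seeded at 3,200 per well. PC-3 and LNCaP were grown in RPMI-1640 and DU-145 in EMEM, each with 10% FBS and 1% penicillin/streptomycin, at 37 °C and 5% CO2. Cells were exposed for 3 days to at least five concentrations, with DMSO as vehicle control. WST-1 reagent was then added for 3 h at 37 °C and absorbance read at 430 nm. IC50 came from linear inhibition, averaged over triplicates.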

[2] = system: DU-145; experiment: Antiproliferative activity against human DU145 cells assessed as decrease in cell viability after 3 days by WST assay; type: functional, cell-based; settings: DU-145, 72 h; outline: as §1
[3] = system: LNCaP; experiment: Antiproliferative activity against human LNCAP cells assessed as decrease in cell viability after 3 days by WST assay; type: functional, cell-based; settings: 72 h; outline: as §1
[4] = system: PC-3; experiment: Potency index, ratio of curcumin IC50 to test compound IC50 for human PC3 cells; type: functional
[5] = system: DU-145; experiment: Potency index, ratio of curcumin IC50 to test compound IC50 for human DU145 cells; type: functional
[6] = system: PWR-1E; experiment: Antiproliferative activity against human PWR-1E cells expressing androgen receptor and PSA assessed as decrease in cell viability after 3 days by WST assay; type: functional, cell-based; settings: 72 h
Outline: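 Non-malignant prostate epithelial PWR-1E (adenovirus 12/SV40-immortalized) was seeded at 5,000 per well. Cells were exposed for 3 days at 37 °C in a CO2 incubator to at least five concentrations, with DMSO as vehicle control. WST-1 reagent was then added for 3 h at 37 °C and absorbance read at 430 nm. IC50 came from linear inhibition, as the mean of triplicate determinations.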

[7] = system: PWR-1E; experiment: Potency index, ratio of curcumin IC50 to test compound IC50 for human PWR-1E cells expressing androgen receptor and PSA; type: functional
[8] = Antiproliferative activity against human LNCaP95 cells expressing androgen receptor splice variants assessed as decrease in cell viability after 5 days by trypan blue exclusion assay; type: functional, cell-based; settings: LNCaP-95, 120 h
[9] = system: VCaP; experiment: Antiproliferative activity against human VCaP cells expressing androgen receptor splice variants assessed as decrease in cell viability after 5 days by trypan blue exclusion assay; type: functional, cell-based; settings: 120 h
[10] = system: CWR22R; experiment: Antiproliferative activity against human 22Rv1 cells expressing androgen receptor splice variants assessed as decrease in cell viability after 5 days by trypan blue exclusion assay; type: functional, cell-based; settings: 22Rv1, 120 h
[11] = Plasma concentration in Sprague-Dawley rat at 10 mg/kg administered via oral gavage measured at 1 hr by HPLC-MS/MS analysis; type: ADME, organism-based
[12] = Plasma concentration in Sprague-Dawley rat at 10 mg/kg administered via oral gavage measured at 3 hrs by HPLC-MS/MS analysis; type: ADME, organism-based
[13] = Plasma concentration in Sprague-Dawley rat at 10 mg/kg administered via oral gavage measured at 6 hrs by HPLC-MS/MS analysis; type: ADME, organism-based
[14] = Plasma concentration in Sprague-Dawley rat at 10 mg/kg administered via oral gavage measured after 1 day by HPLC-MS/MS analysis; type: ADME, organism-based
[15] = Tmax in Sprague-Dawley rat at 10 mg/kg administered via oral gavage by HPLC-MS/MS analysis; type: ADME, organism-based; settings: in vivo
[16] = Cmax in Sprague-Dawley rat at 10 mg/kg administered via oral gavage by HPLC-MS/MS analysis; type: ADME, organism-based; design: dose 10 mg/kg, route oral; settings: in vivo
[17] = AUC in Sprague-Dawley rat at 10 mg/kg administered via oral gavage by HPLC-MS/MS analysis; type: ADME, organism-based; settings: in vivo
[18] = system: Rattus norvegicus; experiment: Acute toxicity in Sprague-Dawley rat assessed as mortality at 10 mg/kg administered via oral gavage after 72 hrs; type: organism-based; settings: in vivo
Outline: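 Male Sprague-Dawley rats (250–300 g, n = 4) each received a single 10 mg/kg oral gavage dose. The vehicle was 5% DMSO, 40% polyethylene glycol 400 and 55% saline. Blood was drawn from the lateral tail vein at 1, 3, 6 and 24 h for plasma drug levels. Toxicity was scored as observed deaths after dosing.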

CC(C)n1c(/C=C/C(=O)/C=C/c2ccccn2)nc2ccccc21
IC50 [1]: 40 nM
IC50 [2]: 120 nM
IC50 [3]: 30 nM
Ratio IC50 [4]: 636
Ratio IC50 [5]: 219
IC50 [6]: 10 nM
Ratio IC50 [7]: 885
IC50 [8]: 260 nM
IC50 [9]: 640 nM
IC50 [10]: 450 nM
concentration at 1 h [11]: 823 ng/mL
concentration at 3 h [12]: 4260 ng/mL
concentration at 6 h [13]: 456 ng/mL
concentration at 24 h [14]: 103 ng/mL
Tmax [15]: 3 h
Cmax [16]: 13.5 µM
AUC [17]: 17600 ng·h/mL
Activity [18]: Toxic
